This assay deals with 5-hydroxytryptamine receptor 2B (Rattus norvegicus, UniProt P30994). The assay can be described thus: The binding affinity to 5-hydroxytryptamine 2B receptor of rat fundus. The settings on record: read-out: pA2 (converted). In a few lines:
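Isolated rat stomach fundus strip preparation. After a 1-h equilibration, 5-HT oxalate dose-response curves (9–11 increasing concentrations) were run without and with 4–5 increasing concentrations of test compound. Apparent affinity was expressed as pA2 by Arunlakshana–Schild analysis, with linear regression giving both pA2 and Schild plot slope.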
Chain of 5-hydroxytryptamine receptor 2B (P30994 whole entry): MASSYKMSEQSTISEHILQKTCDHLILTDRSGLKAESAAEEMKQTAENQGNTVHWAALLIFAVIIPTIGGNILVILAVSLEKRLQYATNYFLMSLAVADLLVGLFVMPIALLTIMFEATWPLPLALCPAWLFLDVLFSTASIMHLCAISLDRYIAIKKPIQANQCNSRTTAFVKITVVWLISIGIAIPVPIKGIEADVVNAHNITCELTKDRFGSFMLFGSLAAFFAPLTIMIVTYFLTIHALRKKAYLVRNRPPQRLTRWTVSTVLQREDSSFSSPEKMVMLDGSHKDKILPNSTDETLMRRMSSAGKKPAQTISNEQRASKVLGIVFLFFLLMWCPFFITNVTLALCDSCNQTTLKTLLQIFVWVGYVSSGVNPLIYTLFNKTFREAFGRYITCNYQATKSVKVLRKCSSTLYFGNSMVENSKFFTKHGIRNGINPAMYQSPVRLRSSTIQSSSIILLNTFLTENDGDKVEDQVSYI
With `CN(C)CCC1=CCc2ccccc21`, the Kb is 2090 nM.

In the case of `CNCCC1CCc2ccccc21` (stereo in doubt; 4d), the Kb is 2190 nM.

For the compound `NCCc1c[nH]c2ccccc12` [TRYPTAMINE], the Kb is 537 nM.

As to `CN(C)CCNc1ccccc1`, the Kb was 955 nM.

Take `CN(C)CCC1CNc2ccccc21` (racemic): the Kb is 2090 nM.

`CN(C)CCCc1ccccc1`: the Kb is 8130 nM.

As to `CN(C)CCC1CCc2ccccc21` (racemic), the Kb is 4570 nM.

For `CNCCC1CCc2ccccc21` (racemic), the Kb was 4270 nM.

Turning to `CN(C)CCC(=O)c1ccccc1`, the Kb was 4790 nM.

Consider `NCCC1CCc2ccccc21` (racemic), for which the Kb is 2510 nM.

For the compound `COc1ccc2c(c1)C(CCN(C)C)CN2` (racemic), the Kb was 182 nM.

On to `CNCCc1c[nH]c2ccccc12`, for which the Kb is 1070 nM.

Turning to `NC1CCc2ccccc2C1` (stereo not drawn), the Kb is 2450 nM.
